Rows were chosen to be rich in hits. Some 2.6% of all compounds tested hit in one or more screens of this group.
SENP7 block – blocks the human protease SENP7; Q9BQF6; recombinant SENP7, Z-RLRGG-aminoluciferin luminescence, 40 min; inhibition, % at 5 µM; actives 1.5% (n = 330,000); AID 434973;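 active = inhibition above about 50% at the single test dose, limit read from the data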;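 also: plate controls were DMSO with enzyme for no effect and no enzyme buffer wells for full effect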
Target sequence (Q9BQF6 706-1050 limits assumed): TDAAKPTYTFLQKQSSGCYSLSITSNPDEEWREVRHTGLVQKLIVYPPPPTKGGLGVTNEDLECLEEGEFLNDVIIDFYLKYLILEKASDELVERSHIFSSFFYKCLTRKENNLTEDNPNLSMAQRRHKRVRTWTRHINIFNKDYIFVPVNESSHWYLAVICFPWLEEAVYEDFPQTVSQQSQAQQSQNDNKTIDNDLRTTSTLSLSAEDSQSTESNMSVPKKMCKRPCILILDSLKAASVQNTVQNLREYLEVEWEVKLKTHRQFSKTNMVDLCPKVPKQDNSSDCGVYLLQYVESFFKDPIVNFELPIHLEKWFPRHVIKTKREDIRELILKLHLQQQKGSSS
SENP8 block-1 – SENP8 protease inhibition; AID 2540; purified SENP8, Z-RLRGG-aminoluciferin cleavage, luminescence; inhibition, % at 10 µM; Q96LD8; actives 1.2% (n = 330,000); in the data active = inhibition above about 50%
Target sequence (Q96LD8 whole entry, looked up): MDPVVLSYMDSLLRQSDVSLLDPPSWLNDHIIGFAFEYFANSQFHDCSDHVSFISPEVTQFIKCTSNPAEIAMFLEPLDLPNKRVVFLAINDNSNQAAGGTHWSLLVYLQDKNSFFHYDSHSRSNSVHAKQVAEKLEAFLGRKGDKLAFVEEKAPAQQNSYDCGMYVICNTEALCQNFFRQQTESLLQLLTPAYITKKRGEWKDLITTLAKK
Platelet DG rel – platelet dense granule release activity | human platelet-rich plasma, SFLLRN dense granule ATP release, luminescence | inhibition, %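 (compounds screened at 7.5 µM in platelet-rich plasma)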 | actives 0.22% (n = 300,000) | AID 1663;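 active = mean replicate score, as percent of positive control, at or above 50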
SENP6 inh – inhibitors of human SENP6 protease; Q9GZR1; Recombinant SENP6 catalytic domain, aminoluciferin luminescence; inhibition, % at 10 µM; actives 1.8% (n = 330,000);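 active = inhibition above about 50% at the single tested dose, limit read from the data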;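 also: plate controls were DMSO wells with enzyme for no effect and DMSO wells lacking enzyme for full effect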
SENP1 inh – SENP1 (human) catalytic domain inhibition; recombinant SENP1 catalytic domain, CyPet-SUMO1-YPet FRET cleavage; inhibition, % at 10 µM; actives 0.21% (n = 360,000);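 active = inhibition at least 30% at 10 µM, raw YFP signal under a set limit, fluorescence ratio 0.5 to 1.5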;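 also: 0% = enzyme with DMSO and 100% = no enzyme wells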
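system = hSENP1 catalytic domain, recombinant | reagent = SFCypet-SUMO1-SFYpet substrate at 25 nM | doses = one dose per compound, 10 µM, 0.5% DMSO | incubation = enzyme reaction for 50 min at room temperature, dark | measured by = FRET, CFP and YFP emission | controls = no-enzyme low, enzyme-DMSO high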
SENP8 block-2 – SENP8 (human) protease inhibition; Q96LD8; recombinant SENP8, Nedd8 substrate fluorescence; inhibition, % at 20 µM; actives 0.64% (n = 360,000); AID 602440; in the data active = inhibition mostly above about 40%, no sharp cut-off; inactive = mostly below about 27%
* hit, by the source's call; . = no result given; ! = not active in a repeat.

SMILES	SENP7 block	SENP8 block-1	Platelet DG rel	SENP6 inh	SENP1 inh	SENP8 block-2
COc1ccc2c(c1)C13CCN4CC5=CCOC6CC(=O)N2C1C6C5CC43 (stereo unspecified)	.	.	.	.	3	26
COC(=O)C1=C(c2ccc(OC(F)(F)F)cc2)C[C@@H]2CC[C@H]1N2C(=O)NC(C)C	3	4	.	-3	1	12
CCn1nc(/C=C/c2ccccc2)nc2c(=O)n(C)c(=O)nc1-2	96*	96*	-9	89*	20	73*
CCn1nc(-c2cccs2)nc2c(=O)n(C)c(=O)nc1-2	.	.	.	.	44*	80*
Cc1cc2c(cc1C)NP(=S)(c1ccccc1)N2	.	.	.	.	0	-10
CCN1/C(=C\C=C\C2=[N+](CC)c3ccccc3C2(C)C)C(C)(C)c2ccccc21	17	25	16	7	64*	18
O=C1CC=C2C3CC4N(CCC45c4ccccc4N1C25)CC3=CCO (stereo unspecified)	.	.	.	.	-1	9
COc1ccc(-n2nnnc2C(CCSC)N2CCC(n3c(=O)[nH]c4ccccc43)CC2)cc1 (stereo unspecified)	.	.	.	.	1	5
CCNCC(O)c1cccc(O)c1 (stereo unspecified)	-7	-7	7	-10	2	3
CC[n+]1c(-c2ccccc2)c2cc(N)ccc2c2ccc(N)cc21	.	.	.	.	45	97*
CN[C@@H](C)[C@@H](O)c1ccccc1	1	10	-2	-6	1	10
c1cc2c(cc1N1CCCCC1)C1CC2CCN1 (stereo unspecified)	.	.	.	.	-1	3
CCN(CC)c1ccc(C=C2C(=O)N(C)C(=S)N(C)C2=O)o1	5	4	11	3	87*	18
Nc1c2c(nc3sc4c(c13)CCCC4)CCCC2	15	9	-1	16	-2	-10
O=C1CC=C2C3CC4N(CCC45c4cc(O)c(O)cc4N1C25)CC3=CCBr (stereo unspecified)	.	.	.	.	-3	59*
O=C(Nc1cc(Cl)cc(Cl)c1)N1Cc2ccccc2-n2nncc2C1	.	.	.	.	2	6
Oc1ccc2c3c1O[C@H]1[C@@H](O)CC[C@@]4(O)[C@@H](C2)N(CC2CCC2)CC[C@]314	-4	8	1	-12	33*!	-5
CC1=C(N2CC2)C(=O)C(CO)=C(N2CC2)C1=O	.	.	.	.	2	63*
COc1ccc(C(=O)OCC2CN2c2cccc([N+](=O)[O-])c2)cc1 (stereo unspecified)	.	.	.	.	1	15
C[C@H]1COc2cc(N3CCN(C)CC3)ccc2S(=O)(=O)N1	.	.	.	.	0	22
C[n+]1c2ccccc2nc2ccc(NCCO)cc21	41	71*	4	81*	14	90*
COc1ccc(N2C(=O)NC(=O)/C(=C/c3ccc([N+](=O)[O-])s3)C2=O)cc1	11	10	4	14	14	69*
COc1ccc(N2CCN(CCCN)CC2)cc1	-1	-1	63*	-15	1	20
CCCCCN1C(=O)c2cc(OC)ccc2[C@@]2(C(=O)OCC)Cc3cc(OC)ccc3[C@@H]12	.	.	.	.	0	-2
Cc1ccc(/C=C2\C(=O)NC(=S)N(c3ccc(F)cc3)C2=O)o1	4	-4	4	15	-12	-2
SMILES	SENP7 block	SENP8 block-1	Platelet DG rel	SENP6 inh	SENP1 inh	SENP8 block-2
CCN(CC)c1ccc(/C=C/[N+](=O)[O-])cc1	3	-2	3	-29	32*	6
CC(C)(C)n1nnnc1C(c1ccccc1)N1CCC2(CC1)C(=O)NCN2c1ccccc1 (stereo unspecified)	.	.	.	.	0	20
C[C@]1(O)CCC2C3CC[C@H]4C[C@@H](OC(=O)CNC(=O)CN)CC[C@]4(C)C3CC[C@@]21C (stereo partly specified)	4	2	.	17	2	16
O=c1c2ccccc2nc(/C=C/c2ccccc2O)n1-c1ccccc1O	-2	-2	5	3	49*	-147
O=c1c2ccccc2nc(/C=C/c2ccccc2F)n1-c1ccccc1O	1	-3	-1	-2	2	-30
COC(=O)C1=C(C(=O)OC)SC2(S1)C(C(=O)OC)=C(C(=O)OC)Sc1c2ssc1=O	.	.	.	.	8	43*
CC1=CC(=O)OC2CC3OC4C[C@@H](C)C5OC6CC7O[C@]8(C)C/C=C\C9OC%10CC%11OC(CC(C)C%12OCCO%12)CC(O)[C@]%11(C)OC%10CC9OC8C[C@]7(C)O[C@]6(C)CCC5OC4C[C@]3(C)OC12 (stereo partly specified)	-3	7	.	-5	0	0
O=c1[nH]c2ccccc2n1C1CCN(Cc2ccc(-c3nc4ccc(F)cc4nc3-c3ccccc3)cc2)CC1	.	.	.	.	2	-110
CC1Oc2cc3c(-c4c(O)cc(O)c5c(O)c6c(cc45)OC(C)C(C)C6=O)c(O)cc(O)c3c(O)c2C(=O)C1C (stereo unspecified)	16	7	0	28	65*	89*
COc1ccc(N2C(=O)/C(=C/c3ccc(N(C)C)o3)C(=O)NC2=S)cc1	-1	1	-8	-16	69*	38
O=C1NCN(c2ccccc2)C12CCN(C(c1cccc3ccccc13)c1nnnn1C1CCCCC1)CC2 (stereo unspecified)	.	.	.	.	3	14
Cc1cc(C)n(-c2ccc(NN=C(C#N)C#N)cc2)n1	90*	90*	2	92*	-4	22
CCNC(=O)[C@H]1O[C@@H](n2cnc3c(N)ncnc32)[C@H](O)[C@@H]1O	8	-1	84*	4	1	0
CNc1ccc2nc3ccccc3[n+](C)c2c1	30	47	3	66*	-3	72*
COc1c(C=C2C(=O)NC(=O)NC2=O)c(CCN(C)C(=O)c2ccccc2)cc2c1OCO2	4	-12	8	-14	1	44*
NC1CC2CCCCC2CC1(O)c1ccccc1 (stereo unspecified)	.	.	.	.	1	12
NC(=Nc1ccccc1)NN=Cc1c[nH]c2ccccc12	.	.	.	.	1	10
Cc1cc(C)cc(N2C(=O)/C(=C\c3ccc(N4CCN(C)CC4)o3)C(=O)NC2=S)c1	-6	1	-2	5	76*	28
Cc1ccc(S(=O)(=O)N2Cc3cc(-c4ccccc4)ccc3-n3nncc3C2)cc1	.	.	.	.	-1	3
Cc1ccc(C(O)(C(=O)OC(C)C)C(O)c2ccc(F)cc2)cc1 (stereo unspecified)	.	.	.	.	2	25
COC1C(C)OC(OC2CC(C)(O)Cc3cc4c(c(O)c32)C(=O)c2c(O)cc3c(c2C4=O)OC2OC3(C)C(O)C(N(C)C)C2O)C(OC)C1(C)OC (stereo unspecified)	.	.	.	.	95	41*
O=[N+]([O-])c1ccc(NC2CCCC2)c2ccncc12	19	15	-11	40	-50	47*
C/C(CC(c1ccccc1)c1c(O)c2ccccc2oc1=O)=N\Nc1ccc([N+](=O)[O-])cc1[N+](=O)[O-] (stereo unspecified)	-6	-4	3	95*	3	-3
CCC(=NCCc1ccccc1)c1c(O)[nH]c(=O)[nH]c1=O	8	7	73*	11	1	14
CCOC(=O)c1cccc(C2=C(CNC(=O)c3nccs3)[C@H]3CC[C@@H](C2)N3Cc2ccccc2)c1	.	.	.	.	-1	5
COP(=S)(OC)SCn1nnc2ccccc2c1=O	.	.	.	.	2	3

Screens from PubChem BioAssay.
